Data taken from ChEMBL document CHEMBL1122890, “Resolved monophenolic 2-aminotetralins and 1,2,3,4,4a,5,6,10b-octahydrobenzo[f]quinolines: structural and stereochemical considerations for centrally acting pre- and postsynaptic dopamine-receptor agonists” (1985).
Activity calls are given as the source filed them. The calls are words filed in the database; no cut-off is given here.

Key:
[1] = species on record: Rattus norvegicus; assay: Evaluated for dopa accumulation (biochemical activity) in rat limbic system; assay type: functional
In short: (§1)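 Male Sprague-Dawley rats, 200-300 g. Compound dissolved in saline (sometimes with a little glacial acetic acid or warming), neutral pH, given sc at 50 μmol/kg. Dopa in limbic forebrain and striatum was measured by HPLC with electrochemical detection and expressed as percent of controls.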

[2] = species on record: Rattus norvegicus; assay: Evaluated for dopa accumulation (biochemical activity) in rat striatum; assay type: functional; in short: as §1
[3] = tested on: Rattus norvegicus; assay: Evaluated for the dose giving a half-maximal decrease of dopa formation in the rat brain, at a dose of 213000 (nmol/kg); assay type: functional
In short: (§2)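 Male Sprague-Dawley rats (200-300 g) received sc doses in saline, neutral pH. Dopa was measured in each brain area by HPLC with electrochemical detection. A separate dose-response curve was built per substance and brain area from four to six dose levels (n = 3-5). The dose giving half-maximal decrease of Dopa formation was estimated from that curve. Student's t-test was used, p ≤ 0.05.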

[4] = tested on: Rattus norvegicus; assay: Evaluated for the dose giving a half-maximal decrease of dopa formation in the rat brain, at a dose of 39000 (nmol/kg); assay type: functional; in short: as §2
[5] = tested on: Rattus norvegicus; assay: Evaluated for dopa accumulation (biochemical activity) in rat striatum; Inactive at 50 umol/kg; assay type: functional, organism-based; in short: as §1
[6] = tested on: Rattus norvegicus; assay: Evaluated for dopa accumulation (biochemical activity) in rat limbic system; Inactive at 50 umol/kg; assay type: functional, organism-based; in short: as §1
[7] = tested on: Rattus norvegicus; assay: Evaluated for the dose giving a half-maximal decrease of dopa formation in the rat brain, at a dose of 1300 (nmol/kg); assay type: functional; in short: as §2
[8] = tested on: Rattus norvegicus; assay: Evaluated for the dose giving a half-maximal decrease of dopa formation in the rat brain, at a dose of 3100 (nmol/kg); assay type: functional; in short: as §2
[9] = tested on: Rattus norvegicus; assay: Evaluated for the dose giving a half-maximal decrease of dopa formation in the rat brain, at a dose of 50000 (nmol/kg); assay type: functional; in short: as §2
[10] = tested on: Rattus norvegicus; assay: Evaluated for the dose giving a half-maximal decrease of dopa formation in the rat brain, at a dose of 31000 (nmol/kg); assay type: functional; in short: as §2
[11] = tested on: Rattus norvegicus; assay: Evaluated for the dose giving a half-maximal decrease of dopa formation in the rat brain, at a dose of 310 (nmol/kg); assay type: functional; in short: as §2
[12] = tested on: Rattus norvegicus; assay: Evaluated for the dose giving a half-maximal decrease of dopa formation in the rat brain, at a dose of 13000 (nmol/kg); assay type: functional; in short: as §2

Compound	ED50 [1] [µmol/kg]	ED50 [2] [µmol/kg]	also measured
CCCN(CCC)[C@@H]1CCc2ccc(O)cc2C1	0.0095	0.011	–
CCCN1CCC[C@@H](c2cccc(O)c2)C1.Cl [PRECLAMOL HYDROCHLORIDE]	0.8	1.7	Accumulation counts [3]: 12
CCCN(CCC)[C@@H]1CCc2c(O)cccc2C1.Cl	0.41	0.65	Accumulation counts [4]: <43
CCCN1CCC[C@H]2c3cccc(O)c3CC[C@H]21	–	–	ED50 [5]: inactive; ED50 [6]: inactive
CCCN1CCC[C@H]2c3cccc(O)c3CC[C@@H]21	0.014	0.014	Accumulation counts [7]: <62 Counts; Accumulation counts [8]: <78 Counts
CCCN(CCC)[C@H]1CCc2ccc(O)cc2C1	1.9	2.4	–
Br.CCCCN1CCCC2c3cc(O)ccc3CC[C@H]21 (some centres undefined)	–	–	ED50 [5]: inactive; ED50 [6]: inactive; Accumulation counts [9]: <75
CCCN1CCC[C@@H]2c3cccc(O)c3CC[C@H]21	0.32	0.41	Accumulation counts [10]: <138 Counts; ED50 [5]: inactive; ED50 [6]: inactive; Accumulation counts [9]: 31; Accumulation counts [8]: <59 Counts
CN1CCc2cccc3c2[C@H]1Cc1ccc(O)c(O)c1-3 [APOMORPHINE]	0.19	0.22	–
CCCN(CCC)[C@H]1CCc2c(O)cccc2C1.Cl	0.0037	0.0037	Accumulation counts [11]: <155 Counts
CCCN1CCC[C@H](c2cccc(O)c2)C1.Cl	1	1.3	Accumulation counts [12]: 78
